Screens as filed in PubChem BioAssay.
The full list was thinned out, with hits kept by preference.
KDM4C inh: inhibitors of GASC-1 (KDM4C) histone demethylase, primary screen, biochemical, single concentration HTS. AID 720574, 2013. inhibition, % at 12.5 µM. Lysine-specific demethylase 4C (Homo sapiens), Q9H3R0. hit rate 0.15% among 96,000. GST-KDM4C 2-372, H3K9me3 peptide, LANCE TR-FRET;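 active means mean replicate inhibition above about 25%, with at least 55% of replicates also reaching it, limit read from the data, passing the limit was not always enough; inconclusive means only one of those two conditions met; inactive means neither condition met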
Target sequence (Q9H3R0 2-372 limits assumed): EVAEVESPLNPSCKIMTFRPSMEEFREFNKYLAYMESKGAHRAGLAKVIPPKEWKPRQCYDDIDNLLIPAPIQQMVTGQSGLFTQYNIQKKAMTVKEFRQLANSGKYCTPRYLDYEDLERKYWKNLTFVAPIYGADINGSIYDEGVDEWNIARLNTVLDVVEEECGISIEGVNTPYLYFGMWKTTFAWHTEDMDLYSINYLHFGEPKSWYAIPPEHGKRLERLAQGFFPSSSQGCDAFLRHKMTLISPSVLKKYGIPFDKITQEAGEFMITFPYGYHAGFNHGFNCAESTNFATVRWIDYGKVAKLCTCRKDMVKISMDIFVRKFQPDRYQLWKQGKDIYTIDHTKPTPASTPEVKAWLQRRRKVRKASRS
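Material: N-terminal GST-fused human GASC-1 (KDM4C) fragment, residues 2-372. Input: 10 nM enzyme. Incubation: enzyme reaction 30 min, then detection 60 min, both room temperature. Doses: one test concentration per compound. Read-out basis: inhibition from TR-FRET ratio decrease. Detection: LANCE TR-FRET, excitation 340 nm, emissions 618 and 671 nm.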
IDH1 mut inh: inhibitors of IDH1 R132H reductase, primary screen, biochemical, plate reader, single point | Isocitrate dehydrogenase [NADP] cytoplasmic (Homo sapiens), O75874 | diaphorase/resazurin fluorescence, 60 min | inhibition, % at 10 µM | hit rate 0.18% among 70,000 | AID 624101, 2012; in the data active means inhibition above about 34%; inconclusive means no clear call, values can overlap the other calls; inactive means below about 11%;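 further: 0% = DMSO and 100% = no enzyme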
T cruzi growth-1: T. cruzi intracellular proliferation inhibitors, primary screen, cell-based, beta-gal Tulahuen parasites, NIH3T3 host, luminescence | T. cruzi beta-gal in NIH3T3, GalScreen luminescence, 90 h | inhibition, % at 8.34 µM | hit rate 5.9% among 77,000;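 active means mean inhibition above about 93%, with at least 55% of replicates each passing it, limit read from the data, passing the limit was not always enough; inconclusive means only one of those two conditions holds; inactive means neither condition holds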
T cruzi growth-2: T. cruzi intracellular proliferation inhibitors, confirmation, cell-based, NIH3T3 host, beta-gal parasite, luminescence, cherry-pick. shares compounds with T cruzi growth-1. hit rate 72% among 5,600. T. cruzi beta-gal in NIH3T3, GalScreen luminescence, 90 h. inhibition, % at 8.35 µM;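 active means mean replicate inhibition above about 95% and at least 55% of replicates individually reaching it, limit read from the data; inconclusive means only one of the two criteria is met; inactive means neither criterion is met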
T cruzi growth-3: inhibitors of intracellular T. cruzi replication, confirmation, NIH3T3 host cells, beta-gal parasites, cherry-pick, set 2. shares compounds with T cruzi growth-1. T. cruzi beta-gal in NIH3T3, GalScreen luminescence, 90 h. inhibition, % at 2.09 µM. hit rate 21% among 5,600;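 active means mean inhibition above about 95%, with at least 55% of replicates also reaching it, limit read from the data; inconclusive means meets just one of the two conditions; inactive means meets neither condition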;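 further: plate controls were neutral control median for no effect and positive control median for full effect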
NIH3T3 tox: cytotoxicity in mouse NIH/3T3 fibroblasts, confirmation, cytotoxicity control for T. cruzi proliferation inhibitor project, cell-based, cherry-pick, single point; shares compounds with T cruzi growth-1; NIH/3T3 viability, CellTiter-Glo ATP luminescence, 90 h; cytotoxicity (signal decrease), % at 8.35 µM; hit rate 14% among 5,600;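 active means mean signal decrease across replicates above about 35% based on untreated-well scatter, with enough replicates individually passing, limit read from the data; inconclusive means no rule stated though some were filed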;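 further: 0% = median of neutral control wells and 100% = median of positive control wells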
NIH3T3 tox 2: NIH/3T3 fibroblast cytotoxicity, confirmation, cytotoxicity control, cell-based, cherry-pick, single point, set 2; shares compounds with T cruzi growth-1; hit rate 56% among 5,600; NIH/3T3 viability, CellTiter-Glo ATP luminescence, 90 h; inhibition, % at 24.9 µM; AID 651744, 2012;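 active means mean loss of cell viability signal at or above a set limit, and enough replicates individually reaching it; inconclusive means meets only the mean limit or only the replicate share; inactive means meets neither condition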;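 further: 0% = median of neutral control wells and 100% = median of positive control wells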
* hit, by the source's call; ? = inconclusive; / = no result shown; ! = not active in a repeat.

SMILES | KDM4C inh | IDH1 mut inh | T cruzi growth-1 | T cruzi growth-2 | T cruzi growth-3 | NIH3T3 tox | NIH3T3 tox 2
COc1ccc(S(=O)(=O)Nc2ccc3c(c2)CC(=O)N([C@@H](C)CO)C[C@@H](C)[C@@H](CN(C)Cc2ccccc2)O3)cc1 | / | / | 74.3 | / | / | / | /
Cc1cc(NC(=O)CN(c2ccc(Cl)cc2)S(C)(=O)=O)ccc1Br | / | -0.4 | / | / | / | / | /
Cn1ncc2c(NN3C(=O)CCC3=O)ncnc21 | / | -0.3 | / | / | / | / | /
N#C[C@@H]1[C@H](c2ccc(C3=CCCCC3)cc2)[C@@H](CO)N1C(=O)NC1CCCCC1 | 0.6 | / | 91.5 | / | / | / | /
Cc1noc(C)c1NC(=O)Nc1cccc2c1O[C@@H](CN(C)Cc1ccncc1)[C@H](C)CN([C@H](C)CO)C2=O | -1.7 | / | 42.9 | / | / | / | /
C[C@H]1CN([C@@H](C)CO)C(=O)c2cccc(NC(=O)Nc3ccccc3)c2O[C@@H]1CN(C)Cc1ccc(C(F)(F)F)cc1 | -2.5 | 0.1 | 73.4 | / | / | / | /
Cc1ccccc1S(=O)(=O)N1CC[C@@H]2[C@@H](CO)N(C)c3ccc(Br)cc3[C@@H]21 | 1.7 | / | ? | 99.9* | 34.8 | -1.9 | 106.0*
O=S(=O)(NCc1ccccn1)c1cc(Cl)c(Cl)cc1Cl | / | -0.6 | / | / | / | / | /
O=S(=O)(Cc1ccccc1)N1CCCCN2[C@H](CO)[C@H](c3ccc(-c4cccnc4)cc3)[C@@H]2C1 | -0.4 | / | 89.4 | / | / | / | /
C[C@@H]1CN([C@@H](C)CO)C(=O)c2c(c3ccccc3n2C)-c2ccccc2CO[C@H]1CN(C)Cc1ccc(F)cc1 | -3.0 | / | / | / | / | / | /
COc1ccc(-c2ccc3c(c2)O[C@H](CN(C)C(=O)Nc2ccccc2F)[C@H](C)CN([C@H](C)CO)S3(=O)=O)cc1 | -0.2 | -0.3 | 84.3 | / | / | / | /
C[C@H](CO)N1C[C@H](C)[C@H](CN(C)C(=O)Nc2ccc(F)cc2)Oc2cc(-c3ccc(F)cc3)ccc2S1(=O)=O | -3.8 | 3.8 | 118.9* | 104.5* | 74.5 | 10.8 | 56.0*
C[C@@H]1CCCCO[C@H](CN(C)C(=O)Nc2ccc3c(c2)OCO3)[C@H](C)CN([C@H](C)CO)C(=O)c2cc(NC(=O)Nc3ccccc3)ccc2O1 | -0.1 | -2.2 | 107.9* | 110.5* | 14.9 | -29.4 | -23.2
C[C@H]1CN([C@@H](C)CO)S(=O)(=O)c2ccc(C#CCC3CCCC3)cc2O[C@@H]1CN(C)C(=O)CN(C)C | 0.5 | 0.0 | 121.7 | / | / | / | /
Nc1nnc(SCC(=O)Nc2ccc(Oc3ccccc3)cc2)s1 | / | 0.4 | / | / | / | / | /
Cc1cc([N+](=O)[O-])ccc1NC(=O)CSc1nnc(-c2ccc(Br)cc2)o1 | / | 0.5 | / | / | / | / | /
O=C1c2cccc3cccc(c23)C(=O)N1CC1CCN(CC(O)COc2c(F)cc(Br)cc2F)CC1 (stereo unspecified) | / | -0.4 | / | / | / | / | /
COc1cccc(-c2ccc([C@@H]3[C@@H](CO)N4CCCCN(C(=O)NC(C)C)C[C@@H]34)cc2)c1 | -3.1 | / | 99.6* | 102.1* | 24.1 | -9.1 | ?
CC1CCC2(C(=O)OC3OC(CO)C(O)C(O)C3O)CCC3(C(=O)O)C(=CCC4C5(C)CCC(O)C(C)(C)C5CCC43C)C2C1C (stereo unspecified) | / | -0.1 | / | / | / | / | /
COc1ccccc1C#Cc1ccc([C@@H]2[C@H]3CN(S(C)(=O)=O)CCCCN3[C@H]2CO)cc1 | -2.1 | / | 93.9 | / | / | / | /
O=C(O)C(Cc1ccccc1)N1C(=O)C2C3C=CC(C3)C2C1=O (stereo unspecified) | / | 0.1 | / | / | / | / | /
O=S(=O)(c1ccccc1)N1C[C@@H]2[C@H](c3ccccc31)[C@H](CO)N2Cc1ccc(F)cc1 | -1.4 | / | 94.2 | / | / | / | /
COc1ccccc1-c1ccc([C@H]2[C@H](C#N)N(C(=O)C3CC3)[C@H]2CO)cc1 | 2.6 | / | 105.2* | 76.7 | 24.7 | 6.5 | ?
Cc1ccc(C(=O)CSc2nc3ccccc3o2)cc1[N+](=O)[O-] | / | -0.4 | / | / | / | / | /
